ChEMBL document CHEMBL1156555, “Synthesis and anti-inflammatory activity of 2-aryloxy methyl oxazolines” (Bioorg Med Chem Lett, 2008)

Assays:
Rattus norvegicus [1] = assay: Toxic ulcerogenic effect in albino rat assessed as incidence of ulcer at 400 mg/kg, po; type: toxicity, organism-based; set-up: dose 400 mg/kg, route oral; settings: in vivo
Procedure, shortened: (§1)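 Rats (200–230 g) in groups of 10 were fasted 24 h, then given the compound orally. They were killed 5 h after dosing. Stomach and small intestine were examined under a microscope for hyperemia, epithelial shedding, petechiae, frank haemorrhage, and erosion or ulceration with or without perforation. Any of these criteria counted as ulcerogenic.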

Rattus norvegicus [2] = assay: Toxic ulcerogenic effect in albino rat assessed as incidence of ulcer at 100 mg/kg, po; type: toxicity, organism-based; set-up: dose 100 mg/kg, route oral; settings: in vivo; procedure, shortened: as §1
Oryctolagus cuniculus = species on record: Oryctolagus cuniculus; assay: Inhibition of cyclooxygenase in rabbit colon microsomes assessed as reduction in conversion of arachidonic acid to PGE2 at 10 uM by liquid scintillation spectrometry relative to control
Procedure, shortened: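 Rabbit distal colon mucosa (2–3 g) was homogenized in 0.1 M Tris pH 8.0, and the microsomal pellet was used fresh. Microsomes were incubated with the test agent for 10 min at 37 °C in Tris-HCl pH 8.0 with 2 mM reduced glutathione, L-tryptophan and hematin. Products were separated by isocratic HPLC (150 mM orthophosphoric acid pH 3.5, 30% acetonitrile; UV 214 nm), and PGE2-co-eluting radioactivity was counted by liquid scintillation.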

[3] = Acute toxicity in albino rat assessed as mortality after 24 hrs; type: organism-based; settings: in vivo, read-out: ALD50
Procedure, shortened: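 Albino rats (200–230 g), groups of 10, given test compounds intraperitoneally at several dose levels. Percent mortality per group recorded 24 h after dosing. ALD50 calculated from the mortality data by a previously described method.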

Rattus norvegicus [4] = assay: Toxic ulcerogenic effect in albino rat assessed as incidence of hyperemia at 100 mg/kg, po; type: toxicity, organism-based; set-up: dose 100 mg/kg, route oral; settings: in vivo; procedure, shortened: as §1
Rattus norvegicus [5] = assay: Toxic ulcerogenic effect in albino rat assessed as incidence of ulcer at 200 mg/kg, po; type: toxicity, organism-based; set-up: dose 200 mg/kg, route oral; settings: in vivo; procedure, shortened: as §1
Rattus norvegicus [6] = assay: Antiinflammatory activity in albino rat assessed as inhibition of carrageenan-induced paw edema at 20 mg/kg, po administered 30 mins prior to challenge relative to control; type: functional
Procedure, shortened: (§2)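 Groups of five rats (200–230 g) were dosed orally. After 30 min, 0.2 ml of 1% carrageenan in 0.9% NaCl was injected subcutaneously into the hind-paw plantar aponeurosis. Paw volume was read by water plethysmometer before and at 3 h. % inhibition = (1 − vt/vc) × 100, using mean relative oedema changes against five carrageenan-only controls.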

Rattus norvegicus [7] = assay: Toxic ulcerogenic effect in albino rat assessed as incidence of hyperemia at 200 mg/kg, po; type: toxicity, organism-based; set-up: dose 200 mg/kg, route oral; settings: in vivo; procedure, shortened: as §1
Rattus norvegicus [8] = assay: Antiinflammatory activity in po dosed albino rat assessed as inhibition of carrageenan-induced paw edema administered 30 mins prior to challenge; type: functional
Rattus norvegicus [9] = assay: Toxic ulcerogenic effect in albino rat assessed as incidence of hyperemia at 400 mg/kg, po; type: toxicity, organism-based; set-up: dose 400 mg/kg, route oral; settings: in vivo; procedure, shortened: as §1
Rattus norvegicus [10] = assay: Antiinflammatory activity in albino rat assessed as inhibition of carrageenan-induced paw edema at 80 mg/kg, po administered 30 mins prior to challenge relative to control; type: functional; procedure, shortened: as §2
Rattus norvegicus [11] = assay: Antiinflammatory activity in albino rat assessed as inhibition of carrageenan-induced paw edema at 40 mg/kg, po administered 30 mins prior to challenge relative to control; type: functional; procedure, shortened: as §2

Row | Compound | Activity (Rattus norvegicus [1]) | Activity (Rattus norvegicus [2]) | inhibition (Oryctolagus cuniculus) | LD50 at 24 h [3] | Activity (Rattus norvegicus [4]) | Activity (Rattus norvegicus [5]) | inhibition in vivo at 20 mg/kg (Rattus norvegicus [6]) | Activity (Rattus norvegicus [7]) | ED50 (Rattus norvegicus [8]) | Activity (Rattus norvegicus [9]) | inhibition in vivo at 80 mg/kg (Rattus norvegicus [10]) | inhibition in vivo at 40 mg/kg (Rattus norvegicus [11])
1 | Cc1cc(OCC2=NCCO2)ccc1Cl | 40% | 20% | 87% | > 1000 mg/kg | 50% | 30% | 22.2% | 70% | 60.2 mg/kg | 100% | 77.1% | 45.4%
2 | Cc1ccc(OCC2=NCCO2)c(C)c1 | 18% | 15% | – | > 1000 mg/kg | 25% | 25% | 31.4% | 50% | 57.3 mg/kg | 75% | 85.5% | 46.5%
3 | O=[N+]([O-])c1ccccc1OCC1=NCCO1 | 45% | 20% | 30% | > 1000 mg/kg | 30% | 25% | 20.5% | 55% | 70.1 mg/kg | 90% | 50.5% | 35.5%
4 | COc1ccc(OCC2=NCCO2)cc1 | 15% | 5% | 70% | > 1000 mg/kg | 50% | 10% | 16.6% | 70% | 77.2 mg/kg | 90% | 64.1% | 33.2%
5 | O=[N+]([O-])c1ccc(OCC2=NCCO2)cc1 | 20% | 10% | 85% | > 1000 mg/kg | 50% | 15% | 29.2% | 70% | 60.5 mg/kg | 100% | 77.1% | 30.4%
6 | O=[N+]([O-])c1cccc(OCC2=NCCO2)c1 | 80% | 45% | – | > 1000 mg/kg | 20% | 30% | 15.5% | 35% | 75.5 mg/kg | 55% | 46.5% | 29.4%
7 | CC(=O)Oc1ccccc1C(=O)O [ASPIRIN] | 90% | 80% | 65% | – | 30% | 90% | 30.4% | 60% | – | 90% | 59.6% | 35.5%
8 | Brc1ccccc1OCC1=NCCO1 | 40% | 10% | 40% | > 1000 mg/kg | 70% | 20% | 20.1% | 90% | 62.5 mg/kg | 100% | 62.8% | 29.1%
9 | Clc1ccccc1OCC1=NCCO1 | 80% | 40% | – | > 1000 mg/kg | 20% | 30% | 13.7% | 40% | 77.5 mg/kg | 60% | 45.5% | 22.2%
10 | Cc1cccc(OCC2=NCCO2)c1 | 25% | 15% | 70% | > 1000 mg/kg | 50% | 20% | 16.6% | 70% | 76.2 mg/kg | 90% | 64.1% | 44.6%
11 | Fc1ccc(OCC2=NCCO2)cc1 | 75% | 50% | – | > 1000 mg/kg | 25% | 25% | 18.5% | 40% | 75.5 mg/kg | 50% | 40.5% | 30.2%
12 | Cc1ccccc1OCC1=NCCO1 | 40% | 10% | 20% | > 1000 mg/kg | 40% | 20% | 3.1% | 60% | 78.3 mg/kg | 100% | 55.3% | 29.5%
13 | CCCCC1C(=O)N(c2ccccc2)N(c2ccccc2)C1=O [PHENYLBUTAZONE] | 90% | 30% | 60% | – | 30% | 60% | 31.3% | 60% | – | 90% | 57.2% | 35.5%
14 | Brc1ccc(OCC2=NCCO2)cc1 | 15% | 5% | 60% | > 1000 mg/kg | 60% | 10% | 35.5% | 80% | 65.5 mg/kg | 100% | 60.1% | 48.5%
15 | Clc1ccc(OCC2=NCCO2)cc1 | 12% | 10% | – | > 1000 mg/kg | 30% | 20% | 30.3% | 60% | 51.2 mg/kg | 90% | 94.1% | 48.2%
16 | Fc1ccccc1OCC1=NCCO1 | 20% | 10% | 65% | > 1000 mg/kg | 40% | 15% | 20.6% | 60% | 76.2 mg/kg | 80% | 60.1% | 30.5%
